ChEMBL document CHEMBL1921780, “Novel 3-nitro-1H-1,2,4-triazole-based aliphatic and aromatic amines as anti-chagasic agents” (J Med Chem, 2011)

Columns and labels:
[1] = system: Trypanosoma brucei rhodesiense; experiment: Antitrypanosomal activity against blood stream form of Trypanosoma brucei rhodesiense STIB 900 […] after 72 hrs by alamar blue assay; assay type: functional, organism-based; settings: STIB 900, 72 h
[2] = system: L6; experiment: Cytotoxicity against rat L6 cells after 72 hrs by alamar blue assay; assay type: cell-based; settings: L6, 72 h
Procedure, shortened: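 Run in 96-well plates with a compound dose series. T. cruzi was tested as amastigotes inside infected L6 rat skeletal myoblasts. Uninfected L6 cells were used for cytotoxicity. IC50 was obtained by linear regression from sigmoidal dose–inhibition curves.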

[3] = Selectivity index, ratio of IC50 for rat L6 cells to IC50 for Trypanosoma brucei rhodesiense STIB 900; assay type: toxicity, cell-based; settings: L6 cells versus Trypanosoma brucei rhodesiense STIB 900, read-out: Ratio IC50
Procedure, shortened: (§1)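 Selectivity index is the L6 myoblast IC50 divided by the IC50 for each parasite. L. donovani was tested as axenic amastigotes. Both IC50s came from 96-well dose-response screens fitted by linear regression of sigmoidal curves.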

[4] = Selectivity index, ratio of IC50 for rat L6 cells to IC50 for Trypanosoma cruzi Tulahuen C4; assay type: toxicity, cell-based; settings: L6 cells versus Trypanosoma cruzi Tulahuen C4, read-out: Ratio IC50; procedure, shortened: as §1
[5] = Selectivity index, ratio of IC50 for rat L6 cells to IC50 for Leishmania donovani MHOM-ET-67/L82; assay type: toxicity, cell-based; settings: L6 cells versus Leishmania donovani MHOM-ET-67/L82, read-out: Ratio IC50; procedure, shortened: as §1
[6] = system: Leishmania donovani; experiment: Antileishmanial activity against Leishmania donovani MHOM-ET-67/L82 axenic amastigotes after 72 hrs by alamar blue assay; settings: MHOM-ET-67/L82, 72 h
[7] = system: Trypanosoma cruzi; experiment: Antitrypanosomal activity against amastigotes of Trypanosoma cruzi Tulahuen C4 infected in rat L6 cells after 72 hrs by alamar blue assay; settings: Tulahuen C4, L6, 72 h
[8] = system: Trypanosoma cruzi; experiment: Ratio of benznidazole IC50 to compound IC50 for Trypanosoma cruzi Tulahuen C4 infected in rat L6 cells after 72 hrs by alamar blue assay; assay type: functional
[9] = Dissociation constant, pKa of the compound; assay type: physicochemical

SMILES	IC50 [1] [µM]	IC50 [7] [µM]	pKa [9]	IC50 [2] [µM]	selectivity ratio [3]	selectivity ratio [4]	selectivity ratio [5]	IC50 [6] [µM]	Ratio IC50 [8]
Cc1cc(NCCCn2ccnc2[N+](=O)[O-])nc(N)n1	10.3	7.08	–	> 287	> 28	> 41	–	> 95.7	–
Clc1ccc2c(NCCCCn3cncn3)ccnc2c1	21.8	92.1	–	> 298	> 14	> 3	–	> 298	–
Nc1nc(N)nc(Nc2ccc([As]3SCC(CO)S3)cc2)n1 (centres undefined) [MELARSOPROL]	0.01	–	–	–	–	–	–	–	–
O=[N+]([O-])c1nccn1CCCN(Cc1cccc(C(F)(F)F)c1)Cc1cccc(C(F)(F)F)c1	21.6	8.02	–	79.6	4	10	19	4.27	–
O=[N+]([O-])c1nccn1CCNc1c2ccccc2nc2ccccc12	0.996	0.996	–	0.308	–	–	–	9.09	–
Cl.O=[N+]([O-])c1ncn(CCCCNc2ccnc3cccnc23)n1	0.435	0.46	6.81	95.8	220	208	–	> 276	2.9
Cl.O=[N+]([O-])c1ncn(CCCCNc2ccnc3cc(C(F)(F)F)ccc23)n1	0.117	0.305	7.53	114	973	373	1	137	4.4
Cl.O=[N+]([O-])c1ncn(CCCNc2c3ccccc3nc3ccccc23)n1	0.611	0.14	9.2	20.5	34	147	1	35.4	9.6
O=C1C(Cl)=C(NCCCn2cnc([N+](=O)[O-])n2)C(=O)c2ccccc21	0.882	15.6	–	7.16	8	–	1	6.53	–
COc1cc2nc(Cl)nc(NCCCCn3ccnc3[N+](=O)[O-])c2cc1OC	2.26	0.968	–	16.5	7	17	5	3.63	–
Cl.O=[N+]([O-])c1ncn(CCCN(Cc2ccc3ccc(Cl)cc3n2)Cc2ccc3ccc(Cl)cc3n2)n1	0.917	0.358	6.87	71.6	78	200	7	9.58	3.8
Cl.O=[N+]([O-])c1ncn(CCCNCc2ccc(C(F)(F)F)cc2)n1	3.61	0.32	9.65	122	34	383	1	159	4.2
O=[N+]([O-])c1nccn1CCCCNc1ccnc2cc(Cl)ccc12	1.87	3.51	–	66.8	36	19	2	39.1	–
FC(F)(F)c1cc(CNCCCCn2cncn2)cc(C(F)(F)F)c1	32.3	123	–	> 224	> 7	> 2	> 1	172	–
COc1ccc2nc3cc(Cl)ccc3c(NCCCCn3cnc([N+](=O)[O-])n3)c2c1	0.134	0.151	8.84	9.94	74	66	1	10.2	–
O=[N+]([O-])c1nccn1CCCNc1ccnc2cc(Cl)ccc12	1.4	1.04	–	24.9	18	24	–	54.4	–

Further compounds by falling IC50 [1], results first:

IC50 [1] [µM]	IC50 [7] [µM]	pKa [9]	SMILES	IC50 [2] [µM]	selectivity ratio [3]	selectivity ratio [4]	selectivity ratio [5]	IC50 [6] [µM]	Ratio IC50 [8]
23	3.77	–	O=[N+]([O-])c1nccn1CCCN(Cc1ccc(C(F)(F)F)cc1)Cc1ccc(C(F)(F)F)cc1	> 172	> 7	> 46	> 27	6.49	–
15.5	9.67	–	O=[N+]([O-])c1nccn1CCCCNc1nc(-c2ccccc2)nc(Cl)c1-c1ccccc1	11.7	1	1	1	12.4	–
15.3	20.7	–	O=[N+]([O-])c1nccn1CCCN1CCN(Cc2ccc(C(F)(F)F)cc2)CC1	> 191	> 13	> 9	–	> 191	–
15.2	4.28	–	Cc1nc(C(F)(F)F)nc(NCCCn2ccnc2[N+](=O)[O-])c1C	> 236	> 16	> 55	> 12	20.1	–
14.2	4.67	–	O=[N+]([O-])c1nccn1CCCN(Cc1ccc2cc(Br)ccc2n1)Cc1ccc2cc(Br)ccc2n1	93.6	7	20	5	18.7	–
13.8	24.5	–	O=[N+]([O-])c1nccn1CCCNCc1cc(C(F)(F)F)cc(C(F)(F)F)c1	140	10	6	< 2	> 69.4	–
11.8	41.8	–	Cc1cc(NCCCCn2ccnc2[N+](=O)[O-])nc(N)n1	> 275	> 23	> 7	> 3	98.1	–
8.56	6.05	–	O=[N+]([O-])c1nccn1CCCNCc1ccc2cc(Br)ccc2n1	137	16	23	2	80.3	–
8.17	1.96	–	O=[N+]([O-])c1ncn(CCCN(Cc2cc(C(F)(F)F)cc(C(F)(F)F)c2)Cc2cc(C(F)(F)F)cc(C(F)(F)F)c2)n1	78.8	10	40	16	4.87	–
3.46	2.1	–	Cc1nc(NCCCn2ccnc2[N+](=O)[O-])c2ccccc2n1	31.6	9	15	–	68.3	–
2.76	3.63	–	O=[N+]([O-])c1nccn1CCCCNc1nc(-c2ccccc2)nc2ccccc12	32.5	12	9	5	6.17	–
2.19	33.7	–	Cc1cc(NCCCn2cnc([N+](=O)[O-])n2)nc(N)n1	> 286	> 131	> 8	–	> 95.4	–
1.05	0.311	8.76	Cl.O=[N+]([O-])c1ncn(CCCNCc2ccc3ccc(Cl)cc3n2)n1	143	136	460	2	63.8	4.3
0.621	30.1	–	O=C1C(Cl)=C(NCCCn2ccnc2[N+](=O)[O-])C(=O)c2ccccc21	3.91	6	–	8	0.516	–
0.601	0.926	–	O=[N+]([O-])c1nccn1CCCCNc1c2ccccc2nc2ccccc12	1.68	3	2	–	14.8	–
0.562	1.74	5.06	Cl.O=[N+]([O-])c1ncn(CCCCNc2nc(-c3ccccc3)nc3ccccc23)n1	77	137	44	9	8.69	0.8
0.463	0.32	6.87	Cl.O=[N+]([O-])c1ncn(CCCN(Cc2ccc3cc(Br)ccc3n2)Cc2ccc3cc(Br)ccc3n2)n1	46	99	144	5	9.33	4.2
